Laboratory results taken from ChEMBL document CHEMBL2424605, “Discovery of novel (1S)-(-)-verbenone derivatives with anti-oxidant and anti-ischemic effects” (Bioorg Med Chem Lett, 2013).
The source made the active and inactive calls. The rule behind the calls is not given here.

Tests used:
[1] = tested on: Radical scavenging activity; assay: Antioxidant activity assessed as inhibition of DPPH-induced free radical generation at 80 uM after 30 mins relative to control; format: functional
How it was run: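 DPPH scavenging given as % inhibition of DPPH absorbance, with values derived from a standard dose–response curve of vitamin C (0–500 µM). Mean ± SEM, N = 9.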

[2] = Antioxidant activity assessed as AAPH-induced free radical scavenging activity at 25 uM preincubated for 30 mins followed by AAPH induction measured every 5 mins for 9 hrs by ORAC assay relative to vehicle-treated control; format: functional
How it was run: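 ORAC: area under the fluorescence decay curve (netAUC) expressed as fold change relative to vehicle control. Mean ± SEM, N = 12; trolox included as reference.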

[3] = Cytotoxicity against Sprague-Dawley rat cortical neurons assessed as cell viability at 10 uM by LDH assay; conditions: cortical neurone
[4] = tested on: Cortical neurone; assay: Anti-ischemic activity in Sprague-Dawley rat cortical neurons assessed as reduction of oxygen-glucose deprivation-induced intracellular oxidative stress at 10 uM incubated for 30 mins prior to induction of oxygen-glucose deprivation and maintained during entire period of oxygen-glucose deprivation/reoxygenation measured after 1 hr by H2DCFDA staining-based […] microscopic analysis; format: functional, cell-based
How it was run: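 Neurons pretreated 30 min before 90 min OGD, with treatment kept through reoxygenation. H2DCFDA loaded 1 h after reoxygenation; intracellular oxidative stress read as rise in fluorescence intensity 2 h later by imaging.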

[5] = tested on: Cortical neurone; assay: Anti-excitotoxic activity in Sprague-Dawley rat cortical neurons assessed as reduction of NMDA-evoked neuronal injury at 10 uM incubated for 30 mins prior to NMDA induction and maintained during NMDA induction for 15 mins measured after 9 hrs; format: functional
How it was run: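 Rat cortical neurons exposed to NMDA for 15 min, then incubated 9 h. Compound or MK801 (10 µM) added 30 min before and kept during NMDA. Injury scored as % inhibition of LDH release, given as median with interquartile range; N = 9–18.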

[6] = tested on: Cortical neurone; assay: Anti-ischemic activity in Sprague-Dawley rat cortical neurons assessed as reduction of oxygen-glucose deprivation/reoxygenation-induced neuronal injury at 10 uM incubated for 30 mins prior to induction of oxygen-glucose deprivation and maintained during entire period of oxygen-glucose deprivation/reoxygenation measured after 9 hrs by LDH assay; format: functional
How it was run: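 Rat cortical neurons given 90 min oxygen-glucose deprivation, then 9 h reoxygenation. Compound, MK801 or trolox (10 µM or indicated concentrations) applied 30 min before OGD and kept through OGD/R. Neuronal injury read by LDH assay; mean ± SEM, N = 24.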

[7] = tested on: Radical scavenging activity; assay: Antioxidant activity assessed as inhibition of DPPH-induced free radical generation at 1 to 500 uM after 30 mins relative to control; format: functional
[8] = tested on: Cortical neurone; assay: Anti-excitotoxic activity in Sprague-Dawley rat cortical neurons assessed as inhibition of NMDA-induced intracellular calcium uptake at 10 uM incubated for 30 mins prior to NMDA induction measured after 50 secs by fluo-3 AM staining-based […] microscopic analysis; format: functional, cell-based
How it was run: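 Cultured rat cortical neurons loaded with Fluo-3 AM for 30 min with or without 10 µM compound, then exposed to NMDA. Intracellular free Ca2+ read 50 s after NMDA as fold change in integrated fluorescence density of Ca2+-bound Fluo-3 over basal. Median, interquartile range and min–max reported; N = 4–5; compared with NMDA-treated group.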

SMILES | inhibition [1] | fold change (FC) [2] | Activity [3] | Activity [4] | Activity [5] | Activity [6] | inhibition [7] [%] | inhibition [8]
CC1(C)[C@@H]2C[C@H]1C(/C=C/c1ccc(O)c(Br)c1)=CC2=O | 29.4% | 11.6 | Non-toxic |  |  |  |  | 
CC1=CC(=O)[C@H]2C[C@@H]1C2(C)C [LEVOVERBENONE] | inactive | 1.19 | Non-toxic |  |  |  |  | 
CC1(C)[C@@H]2C[C@H]1C(/C=C/c1ccc(O)c(O)c1)=CC2=O | 91.6% | 9.09 | Non-toxic | Active | Active | Active |  | 
CC1(C)[C@@H]2C[C@H]1C(/C=C/c1ccncc1)=CC2=O | inactive | 1.56 | Non-toxic |  |  |  |  | 
CC1(C)[C@@H]2C[C@H]1C(/C=C/c1ccc(O)cc1)=CC2=O | 19.1% | 10.7 | Non-toxic | inactive | Active | Active |  | 
Cc1c(C)c2c(c(C)c1O)CCC(C)(C(=O)O)O2 (stereo not given) |  | 3.11 |  |  |  |  |  | 
COc1cc(O)cc(OC)c1/C=C/C1=CC(=O)[C@H]2C[C@@H]1C2(C)C | 55.8% | 11.5 | Non-toxic |  |  |  |  | 
CC1(C)[C@@H]2C[C@H]1C(/C=C/c1ccccc1O)=CC2=O | 4.64% | 6.84 | Non-toxic |  |  |  |  | 
CC1(C)[C@@H]2C[C@H]1C(/C=C/c1cccc(O)c1)=CC2=O | inactive | 5.11 | Non-toxic |  |  |  |  | 
CC1(C)[C@@H]2C[C@H]1C(/C=C/c1ccc(-c3ccccc3)cc1)=CC2=O | inactive | 1.85 | Non-toxic |  |  |  |  | 
O=C1O[C@H]([C@@H](O)CO)C(O)=C1O |  |  |  |  |  |  | 74 | 
COc1ccc(/C=C/C2=CC(=O)[C@H]3C[C@@H]2C3(C)C)c(O)c1 | 51.2% | 9.48 | Non-toxic |  | Active |  |  | 
CC1(C)[C@@H]2C[C@H]1C(/C=C/c1ccccn1)=CC2=O | inactive | 1.63 | Non-toxic |  | Active |  |  | 
COc1ccc(OC)c(/C=C/C2=CC(=O)[C@H]3C[C@@H]2C3(C)C)c1 | inactive | 2.25 | Non-toxic |  |  |  |  | 
COc1cc(/C=C/C2=CC(=O)[C@H]3C[C@@H]2C3(C)C)cc(OC)c1 | inactive | 3.14 | Non-toxic |  |  |  |  | 
CC1(C)[C@@H]2C[C@H]1C(/C=C/c1cccnc1)=CC2=O | inactive | 1.59 | Non-toxic |  |  |  |  | 
COc1ccc(/C=C/C2=CC(=O)[C@H]3C[C@@H]2C3(C)C)cc1 | inactive | 2.64 | Non-toxic |  |  |  |  | 
COc1ccc(/C=C/C2=CC(=O)[C@H]3C[C@@H]2C3(C)C)cc1OC | inactive | 2.73 | Non-toxic |  |  |  |  | 
CC1(C)[C@@H]2C[C@H]1C(/C=C/c1ccc(F)cc1)=CC2=O | inactive | 1.81 | Non-toxic |  |  |  |  | 
CC1(C)[C@@H]2C[C@H]1C(/C=C/c1ccccc1)=CC2=O | inactive | 1.92 | Non-toxic |  |  |  |  | 
CC1(C)[C@@H]2C[C@H]1C(/C=C/c1ccc(-n3cccc3)cc1)=CC2=O | inactive | 6.81 | Non-toxic |  |  |  |  | 
COc1cc(O)ccc1/C=C/C1=CC(=O)[C@H]2C[C@@H]1C2(C)C | 38.1% | 7.37 | Non-toxic |  |  |  |  | 
COc1cc(/C=C/C2=CC(=O)[C@H]3C[C@@H]2C3(C)C)cc(O)c1O [SP-8356] | 83.6% | 6.86 | Non-toxic | Active | Active | Active |  | Active
C[C@]12N[C@H](Cc3ccccc31)c1ccccc12 [DIZOCILPINE] |  |  | Non-toxic |  | Active | Active |  | 
